# Published values of several laboratories.
# Protocols differ between the studies behind these lines.
# Target: Mitogen-activated protein kinase kinase kinase 5 (MAP3K5, Homo sapiens, UniProt Q99683)
# Residues used in one study (Q99683 1-1374): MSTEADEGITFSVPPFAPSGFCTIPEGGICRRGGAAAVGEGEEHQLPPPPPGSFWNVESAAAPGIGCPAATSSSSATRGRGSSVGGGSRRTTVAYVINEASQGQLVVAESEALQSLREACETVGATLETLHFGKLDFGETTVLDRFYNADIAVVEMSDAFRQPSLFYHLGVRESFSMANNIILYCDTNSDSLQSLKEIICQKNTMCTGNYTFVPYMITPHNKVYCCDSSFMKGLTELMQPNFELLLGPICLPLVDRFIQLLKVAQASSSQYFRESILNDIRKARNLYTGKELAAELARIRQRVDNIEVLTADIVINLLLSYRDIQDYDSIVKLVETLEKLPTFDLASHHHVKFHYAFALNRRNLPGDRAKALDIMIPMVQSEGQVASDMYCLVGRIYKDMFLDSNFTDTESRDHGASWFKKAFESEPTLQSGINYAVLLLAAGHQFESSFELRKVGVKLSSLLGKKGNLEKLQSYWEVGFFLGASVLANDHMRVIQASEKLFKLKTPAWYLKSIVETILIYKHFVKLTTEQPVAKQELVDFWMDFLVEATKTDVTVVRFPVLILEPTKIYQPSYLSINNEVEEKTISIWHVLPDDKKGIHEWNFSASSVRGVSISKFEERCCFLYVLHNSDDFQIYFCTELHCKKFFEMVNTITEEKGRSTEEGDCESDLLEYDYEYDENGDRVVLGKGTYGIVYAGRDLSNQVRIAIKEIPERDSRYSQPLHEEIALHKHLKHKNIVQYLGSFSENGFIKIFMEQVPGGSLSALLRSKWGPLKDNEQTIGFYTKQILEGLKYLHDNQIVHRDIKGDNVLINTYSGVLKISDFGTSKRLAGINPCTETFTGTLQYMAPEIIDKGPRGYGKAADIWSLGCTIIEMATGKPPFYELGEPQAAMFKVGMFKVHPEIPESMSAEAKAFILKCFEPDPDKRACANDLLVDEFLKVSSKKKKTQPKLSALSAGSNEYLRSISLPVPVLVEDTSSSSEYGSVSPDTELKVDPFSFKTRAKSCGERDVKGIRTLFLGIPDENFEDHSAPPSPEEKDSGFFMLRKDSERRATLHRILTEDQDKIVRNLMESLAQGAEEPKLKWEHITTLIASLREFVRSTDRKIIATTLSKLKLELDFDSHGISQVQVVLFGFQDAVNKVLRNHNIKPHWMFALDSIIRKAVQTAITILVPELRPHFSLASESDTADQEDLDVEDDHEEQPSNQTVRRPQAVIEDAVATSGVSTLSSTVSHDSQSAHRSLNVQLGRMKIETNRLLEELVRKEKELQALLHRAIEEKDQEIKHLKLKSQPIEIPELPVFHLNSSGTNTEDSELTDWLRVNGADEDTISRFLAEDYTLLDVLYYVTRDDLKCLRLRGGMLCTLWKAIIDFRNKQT
Structure (SMILES),effect on,action,method,tested at,quantity,value
C#Cc1cc(-c2cc(Nc3nc(N[C@@H](C)c4ccc(F)cn4)ncc3Cl)n[nH]2)ccc1C=O,enzyme activity,inhibitor,,0.2 µM,inhibition,4.04%
CO[C@@H]1[C@H](N(C)C(=O)c2ccccc2)C[C@H]2O[C@]1(C)n1c3ccccc3c3c4c(c5c6ccccc6n2c5c31)C(=O)NC4,enzyme activity,inhibitor,,1 µM,inhibition,0%
CCCCC(=O)Nc1ccc(-c2ccc3ncn(CCC)c(=O)c3c2)cn1,binding,,competition with immobilised ligand,0.5 µM,remaining binding,91%
COc1ccc2oc(-c3ccc4nc(N)oc4c3)c/c(=N\c3ccccc3NC(=O)CCN)c2c1,binding,,,1 µM,remaining binding,100%
CN1CCN(C(=O)c2ccc(NC(=O)Nc3ccc(N(C)c4ccnc(Nc5ccc(CS(C)(=O)=O)cc5)n4)cc3)cc2)CC1,binding,,,1 µM,remaining binding,100%
C=CC(=O)N1CCC[C@@H](n2nc(-c3ccc(Oc4ccccc4)cc3)c3c(N)ncnc32)C1,enzyme activity,inhibitor,,1 µM,inhibition,10%
Cc1ccc(NC(=O)c2ccnc(C(F)(F)F)c2)cc1-c1cc(OCCO)nc(N2CCOCC2)c1,binding,,,1 µM,remaining binding,92%
Cc1cc(O)c(-c2ccc([C@@H](C)CN(C)C)cc2)c2c1[nH]c(=O)c1sccc12,enzyme activity,inhibitor,,0.1 µM,inhibition,-7.51%
